Screens (PubChem BioAssay)
Only some compounds are listed: those with a hit (about 2.5% of all), similar ones and a draw of the others.
MEKK2 WT-MEK5: raises or lowers MEK5 binding to wildtype human MEKK2 PB1 domain. 1.1% of 290,000 active. AID 1531. Q9Y2U5. bead flow cytometry, Alexa488-MEK5 binding to MEKK2 WT; actives lie on both sides. binding response (% of control), % at 10 µM; in the data active means binding response below about 67% or above about 130%
ABCG2 inh: blocks JC-1 efflux by human ABCG2 transporter; 0.1% of 190,000 active; inhibition, % at 6.6 µM; AID 1325; IgMXP3 cells, flow cytometry;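 active means inhibition above 80%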;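 further: 0% = DMSO and 100% = nicardipine control wells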
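Incubation: cells with compound and JC-1, 10 min at 25 °C, rotating, no wash / Test system: IgMXP3 (ABCG2) plus far-red-tagged CCRF-Adr (ABCB1) cells / Compound dosing: one concentration, 6.6 µM final / Also added: JC-1 fluorescent substrate / Evaluation: efflux inhibition in percent versus controls / Detection: flow cytometry, 530 nm JC-1 signal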
MEKK3 PB1 HTS: modulators (inhibitors or enhancers) of MEK5 binding to human MEKK3 PB1 domain. Q99759. bead-based flow cytometry, Alexa488-MEK5 binding to MEKK3; actives lie on both sides; 0 = blocked by unlabeled MEK5, 100 = vehicle. binding response (% of control), % at 10 µM. 1.4% of 290,000 active;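 active means binding response more than 3 SD above or below the average of its plate-row segment, actives on both sides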;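 further: Alexa488 bead fluorescence after subtracting the streptavidin-only scavenger bead signal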
Target sequence (Q99759 whole entry, looked up, the tested form may be a part): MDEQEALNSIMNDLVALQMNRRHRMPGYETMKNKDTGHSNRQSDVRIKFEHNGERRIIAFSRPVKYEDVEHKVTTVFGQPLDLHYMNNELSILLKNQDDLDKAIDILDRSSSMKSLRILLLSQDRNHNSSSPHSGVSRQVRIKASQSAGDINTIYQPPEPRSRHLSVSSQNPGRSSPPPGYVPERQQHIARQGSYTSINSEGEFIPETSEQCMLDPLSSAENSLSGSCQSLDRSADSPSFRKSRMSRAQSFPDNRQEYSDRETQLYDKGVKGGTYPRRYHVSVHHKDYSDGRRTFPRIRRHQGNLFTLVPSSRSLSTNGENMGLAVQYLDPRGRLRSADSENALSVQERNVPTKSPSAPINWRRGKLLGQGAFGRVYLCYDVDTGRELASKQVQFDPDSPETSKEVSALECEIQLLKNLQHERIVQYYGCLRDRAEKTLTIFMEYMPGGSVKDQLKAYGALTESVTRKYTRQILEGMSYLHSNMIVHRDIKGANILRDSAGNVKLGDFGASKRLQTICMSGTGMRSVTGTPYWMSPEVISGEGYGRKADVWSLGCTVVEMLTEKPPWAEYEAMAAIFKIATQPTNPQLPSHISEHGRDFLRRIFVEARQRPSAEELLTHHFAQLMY
Efflux pump inh: blocks antifungal efflux pumps in multiplex yeast assay; 0.44% of 330,000 active; inhibition, % at 10 µM; S. cerevisiae Candida pump triplex, Nile Red efflux;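 active means plate passing quality check with inhibition over a set limit, or well fluorescence over plate mean plus 4 SD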;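 further: Nile Red retained in pooled yeast measured as flow cytometry median fluorescence; 0% = buffer negative control and 100% = Enniatin B positive control; higher means more Nile Red kept so more efflux inhibition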
ABCB1 block: inhibitors of human ABCB1 transporter, ABCG2 counter-screen; P08183; CCRF-Adr cells, JC-1 efflux, flow cytometry; inhibition, % at 6.6 µM; 0.067% of 190,000 active; AID 1326; in the data active means inhibition above about 40%;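 further: 0% = vehicle and 100% = reference inhibitor; higher value means more JC-1 retained so stronger ABCB1 efflux block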
MEKK2mut PB1 HTS: signal of MEK5 binding to mutant human MEKK2 PB1 domain; percent response, % at 10 µM; bead flow cytometry, Alexa488-MEK5 binding to MEKK2 mutant; AID 1530; 0.35% of 290,000 active; in the data active means percent response above about 24%, passing the limit was not always enough
MEKK2wt confirm: raises or lowers MEK5 binding to wildtype human MEKK2, retest | binding response (% of control), % at 10 µM | shares compounds with MEKK3 PB1 HTS | 2.4% of 5,900 active | bead flow cytometry, Alexa488-MEK5 binding to MEKK2 WT; actives lie on both sides | AID 1892; in the data active means binding response below about 16% or above about 210%; inactive means in between
MEKK2mut-MEK5: signal of MEK5 binding to mutant human MEKK2, retest; shares compounds with MEKK3 PB1 HTS; bead flow cytometry, Alexa488-MEK5 binding to MEKK2 mutant; percent response, % at 10 µM; 2% of 5,900 active; AID 1893; in the data active means percent response mostly above about 71%, no sharp cut-off; inactive means mostly below about 38%;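 further: higher means compound restores mutant binding toward wildtype level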
MEKK3-MEK5 inh: confirmation of inhibitors of MEK5 binding to human MEKK3 | shares compounds with MEKK3 PB1 HTS | bead flow cytometry, Alexa488-MEK5 binding to MEKK3; stronger effect = lower value | binding response (% of control), % at 10 µM | 1.8% of 5,900 active | AID 1894;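 active means binding response below 72% of control, or above a set upper limit, though filed actives all read lower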;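 further: 100% = DMSO only wells and 0% = binding blocked by excess unlabeled MEK5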
* = called active by the depositor; x = no result given; [ ] = dose if it differs, or a comment.

SMILES	MEKK2 WT-MEK5	ABCG2 inh	MEKK3 PB1 HTS	Efflux pump inh	ABCB1 block	MEKK2mut PB1 HTS	MEKK2wt confirm	MEKK2mut-MEK5	MEKK3-MEK5 inh
CC(=O)Oc1ccc(N(c2ccccc2)S(=O)(=O)c2ccc(C)cc2)cc1	97	1	101	0	0	-7	x	x	x
c1csc(CNc2ccc3c(c2)OCCO3)c1	98	20	131*	0	2	-1	93	-6	94
COc1cc(-c2nc(-c3ccccc3)c(-c3ccc(F)cc3)[nH]2)cc2c1OCO2	110	2	117	0	0	0	x	x	x
CCCCc1nnc(NC(=O)C(C)Sc2nc(O)c(Cc3ccccc3)c(=O)[nH]2)s1 (centres undefined)	102	3	98	0	1	6	x	x	x
COc1cccc(NC(=O)c2ccccc2N2C(=O)C3C4C=CC(C5CC45)C3C2=O)c1 (centres undefined)	82	x	87	0	x	-19	x	x	x
COc1ccccc1NC(=S)NCCc1c[nH]c2ccccc12	90	1	92	0	0	-5	x	x	x
COc1ccc(N(CC(=O)N2CCN(c3ccc(F)cc3)CC2)S(=O)(=O)c2c(C)n[nH]c2C)cc1	108	7	128*	0	1	-1	95	-8	98
O=C1CN(C(=O)c2ccccc2F)C(c2ccc(F)cc2)c2cc(Br)ccc2N1 (centres undefined)	100	x	103	0	x	5	x	x	x
CCOc1ccc(CC(=O)N2CCN=C2SCc2ccc([N+](=O)[O-])cc2)cc1	102	11	106	0	4	0	x	x	x
CCOC(=O)c1ccc(NC(=O)c2nn(CC)cc2Br)cc1	-4.0*[inhibitor]	3	0.0*[inhibitor]	0	1	-39	101	-2	101
Cc1cccc(NS(=O)(=O)c2c(C)n[nH]c2C)c1	90	0	81*[inhibitor]	0	0	-5	96	-11	94
Cc1cc(Sc2nc(N(C)C)nc(N(C)C)n2)nc(Cl)n1	121	11	137*	0	1	5	107	1	103
Cc1ccc(-n2c(Cc3cccs3)nnc2SCC(=O)Nc2ccc(S(N)(=O)=O)cc2)cc1	102	0	101	0	0	2	x	x	x
Cc1noc(C)c1N=Nc1ccc(Br)cc1C(=O)O	107	4	107	0	0	9	x	x	x
O=C(Nc1ccc(F)cc1)OCCN1CCN(Cc2ccccc2)CCC1=O	2.0*[inhibitor]	6	2.0*[inhibitor]	0	1	-2	103	-3	100
COc1ccc2nc(NC(=O)CN(C)S(=O)(=O)c3cccs3)sc2c1	-7.0*[inhibitor]	3	1.0*[inhibitor]	0	0	-22	103	11	103
COc1ccc(-c2oc3ncnc(NCCCN(C)C)c3c2-c2ccc(OC)cc2)cc1	171*	x	109	0	x	30*	144	27	100
CC(NC(=O)C(c1ccccc1)c1ccccc1)C(=O)N1CCCCC1 (centres undefined)	100	3	97	0	1	-2	x	x	x
CC[C@H](C)[C@@H](CN[C@H](C)CNC)NCCC(c1ccccc1)c1ccccc1	138*	x	106	0	x	5	135	30	104
O=C(Nc1cc(C(=O)N2CCN(c3ccccc3O)CC2)ccc1Cl)c1cccs1	x	x	x	0	x	x	x	x	x
CN(C)c1ccc(/C=C2\Oc3ccc(C#Cc4cccc(N)c4)cc3C2=O)cc1	x	x	x	0	x	x	x	x	x
CCN(CC)S(=O)(=O)c1cc(NC(=O)c2ccc(-n3cncn3)c([N+](=O)[O-])c2)ccc1C	103	x	101	0	x	4	x	x	x
Cc1cc2ccccc2n2c(SCC(=O)Nc3ccc(S(=O)(=O)N4CCCCC4)cc3)nnc12	98	-2	98	1	0	1	x	x	x
O=C(Cn1nc(CNc2ccc(Br)cc2)[n+]2c1CCCCC2)c1ccc([N+](=O)[O-])cc1	146*	x	103	0	x	33	132	19	96
CCOC(=O)C(NC(=O)Nc1ccc(F)cc1F)(Oc1ccc(F)cc1)C(F)(F)F (centres undefined)	104	1	128*	0	0	3	105	8	106
SMILES	MEKK2 WT-MEK5	ABCG2 inh	MEKK3 PB1 HTS	Efflux pump inh	ABCB1 block	MEKK2mut PB1 HTS	MEKK2wt confirm	MEKK2mut-MEK5	MEKK3-MEK5 inh
CCOc1ccc(-n2c(COc3ccccc3)nnc2SCC(N)=O)cc1	106	1	122*	0	0	5	98	-2	103
Cc1ccc(-n2nnnc2CNC(=O)c2ccc3c(c2)OCO3)cc1C	105	x	100	0	x	2	x	x	x
COc1cc(/C=C/C(=O)OCC(=O)Nc2ccc(C)c(S(=O)(=O)N3CCCCC3)c2)ccc1O	108	-3	147*	0	0	0	103	-6	103
OC[C@H]1O[C@@H](O[C@@H]2[C@@H](CO)O[C@@](O)(CO)[C@H]2O)[C@H](O)[C@@H](O)[C@H]1O	x	x	x	0	x	x	x	x	x
CCCN(CCC)CC(O)Cn1cc(/C=C/C(=O)c2ccccc2)c2ccccc21 (centres undefined)	154*	22	88	x	12	21	150	21	99
c1nc(NCC2(N3CCOCC3)CCCCC2)c2ccsc2n1	117	10	123*	0	0	4	106	7	108
Cc1nn(CCOc2ccccc2)c(=O)n1-c1ccc(Cl)cc1	123	5	141*	0	2	4	102	-1	103
Cc1ccc(S(=O)(=O)c2ccc(Cl)cc2)cc1S(N)(=O)=O	106	x	109	0	x	8	x	x	x
OCCN1CCN(CCCN2c3ccccc3Sc3ccc(Cl)cc32)CC1	160*	3	79	0	0	10	141	27	105
CSc1nc2c(c(=O)[nH]1)C(c1ccccc1)C1=C(CC(C)(C)CC1=O)N2 (centres undefined)	121	4	131*	0	0	4	104	4	111
CCCCCCOc1ccc(C(=O)O)cc1	96	x	94	0	x	-5	x	x	x
O=[N+]([O-])c1cc(Cl)ccc1N1CCN(c2cccc(C(F)(F)F)c2)CC1	138*	2	103	0	0	14	110	4	103
Cc1ccc(C2CC(=O)C(C=NCCN3CCN(C(=S)Nc4ccccc4)CC3)=C(O)C2)cc1 (centres undefined)	110	8	107	0	0	7	x	x	x
CCS(=O)(=O)c1ccc(N=Nc2ccc(O)c3ncccc23)c(OC)c1	108	-1	131*	x	-1	0	99	1	99
O=C(Nc1cc(Br)ccc1O)c1cc(-c2ccc3c(c2)OCO3)on1	97	x	99	0	x	-7	x	x	x
